From article PMC6126370 (Investigational new drugs, 2017)
Each block holds one compound with its values, some of them ahead of it.

Assays:
[1] = PU-H71 metabolites in patient plasma; format: in vivo, human; details: aliquot of patient plasma, Fig. 5a
[2] = system: Bcl-6-dependent diffuse large B-cell lymphoma (DLBCL), hepatocellular carcinoma (HCC), and breast cancer cell lines; details: preclinical studies, through induction of apoptosis; cited from earlier work
[3] = system: human liver microsomal fractions; experiment: In vitro metabolism in liver microsomes or S9 fractions; format: in vitro ADME
Outline: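 Test compound at 1 and 10 μM was incubated with human liver microsomes or S9 fraction (0.5 mg protein/mL) with 1 mM NADPH and 3.3 mM […] in 100 mM phosphate, pH 7.4, at 37 °C with shaking. For O-methylation, 0.1 mM S-adenosyl methionine was added. Aliquots were processed like plasma and analysed by LC/MS.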

[4] = system: patients with advanced solid tumors; details: human, in vivo
[5] = system: refractory solid tumors; experiment: Clinical response by RECIST 1.1; format: in vivo, human
Outline: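 Adults (≥18 y) with solid tumors refractory to or lacking standard therapy received the test compound i.v. over 1 h on days 1 and 8 of 21-day cycles. Doses were 10–470 mg/m2/day, escalated by modified accelerated titration and then 3+3. Response was assessed by RECIST criteria in evaluable patients.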

[6] = system: mouse xenografts of triple negative breast cancer, lymphoma, myeloma, pancreatic, and hepatocellular carcinoma; details: preclinical mouse xenografts; cited from earlier work
[7] = Clinical pharmacokinetics of PU-H71 in plasma and urine; format: in vivo, human; details: for Urinary excretion: 1-h i.v. infusion
Outline: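 Patients with refractory solid tumors received the test compound (10–470 mg/m2) as a 1-h i.v. infusion. Heparinised blood was drawn on cycle 1 day 1 pre-infusion, 30 min after start, 5 min before end, and 1.5–24 h after start. Plasma was stored at −70 °C. Urine was collected every void on day 1. Plasma was acetonitrile-precipitated with deuterated internal standard and run on HPLC/MS against a control-plasma standard curve. Cmax/Tmax were taken by inspection and AUC by trapezoidal rule.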

[8] = 14 patients evaluable of 17 enrolled

- peak in representative ion mass tracing [1]: observed
Structure (SMILES): NCCCn1c(Sc2cc3c(cc2I)OCO3)nc2c(N)ncnc21 [compound 471, de-isopropyl PU-H71]

- most active phase 1 reaction ([3]; forms catechol 501): O-demethylation
- dependency of T1/2 to dose level ([7]; 10 to 470 mg/m^2): no dependency to dose level
- fraction of total AUC (± SD) during the infusion ([7]; all dose levels): 19.6% ± 11.3%
- Urinary excretion ([7]; dose level 1 (10 mg/m^2), day 1, 1 patient): 5.5%
- Urinary excretion ([7]; dose level 4 (60 mg/m^2), day 1, 1 patient): 8.8%
- Urinary excretion ([7]; dose level 5 (80 mg/m^2), day 1, mean ± SD of 2 patients): 6.7 ± 1.3%
- Urinary excretion ([7]; dose level 6 (110 mg/m^2), day 1, mean ± SD of 3 patients): 6.7 ±4.6%
- Urinary excretion ([7]; dose level 7 (150 mg/m^2), day 1, 1 patient): 8.1%
- Urinary excretion ([7]; dose level 8 (200 mg/m^2), day 1, mean ± SD of 2 patients): 6.0 ± 4.2%
- Urinary excretion ([7]; dose level 9 (266 mg/m^2), day 1, 1 patient): 5.4%
- Urinary excretion ([7]; dose level 10 (354 mg/m^2), day 1, mean ± SD of 3 patients): 8.6 ± 4.6%
- Urinary excretion ([7]; dose level 11 (470 mg/m^2), day 1, 1 patient): 5.7%
- Tmax ([7]; human, plasma, intravenous): ≤ 1 h
- half-life ([7]; human, plasma, intravenous): 2.7 to 19.8 h
- half-life ([7]; human, plasma, iv): 8.4 ± 3.6 h
- AUC(0-inf) ([7]; human, plasma, iv, 10 mg/m^2): 0.517 µM·h
- AUC(0-t) ([7]; human, plasma, iv, 10 mg/m^2): 0.45 µM·h
- Cmax ([7]; human, plasma, iv, 10 mg/m^2): 0.2 µM
- clearance ([7]; human, plasma, iv, 10 mg/m^2): 17.2 mL/min/kg
- half-life ([7]; human, plasma, iv, 10 mg/m^2): 2.7 h
- AUC(0-inf) ([7]; human, plasma, iv, 20 mg/m^2): 1.67 µM·h
- AUC(0-t) ([7]; human, plasma, iv, 20 mg/m^2): 1.23 µM·h
- Cmax ([7]; human, plasma, iv, 20 mg/m^2): 0.3 µM
- clearance ([7]; human, plasma, iv, 20 mg/m^2): 10.5 mL/min/kg
- half-life ([7]; human, plasma, iv, 20 mg/m^2): 10.5 h
- half-life ([7]; human, plasma, iv, 40 mg/m^2): 9.2 h
- AUC(0-inf) ([7]; human, plasma, iv, 60 mg/m^2): 5.02 µM·h
- AUC(0-t) ([7]; human, plasma, iv, 60 mg/m^2): 4.55 µM·h
- Cmax ([7]; human, plasma, iv, 60 mg/m^2): 1.3 µM
- clearance ([7]; human, plasma, iv, 60 mg/m^2): 10.5 mL/min/kg
- half-life ([7]; human, plasma, iv, 60 mg/m^2): 6.1 h
- AUC(0-inf) ([7]; human, plasma, iv, 80 mg/m^2): 16.8 µM·h
- AUC(0-t) ([7]; human, plasma, iv, 80 mg/m^2): 15 µM·h
- Cmax ([7]; human, plasma, iv, 80 mg/m^2): 5.7 ± 0.1 µM
- clearance ([7]; human, plasma, iv, 80 mg/m^2): 4.17 mL/min/kg
- half-life ([7]; human, plasma, iv, 80 mg/m^2): 6.7 ± 0.1 h
- AUC(0-inf) ([7]; human, plasma, iv, 110 mg/m^2): 22.9 µM·h
- AUC(0-t) ([7]; human, plasma, iv, 110 mg/m^2): 19.8 µM·h
- Cmax ([7]; human, plasma, iv, 110 mg/m^2): 7.3 ± 2.4 µM
- clearance ([7]; human, plasma, iv, 110 mg/m^2): 4.67 mL/min/kg
- half-life ([7]; human, plasma, iv, 110 mg/m^2): 7.6 ± 0.2 h
- AUC(0-inf) ([7]; human, plasma, iv, 150 mg/m^2): 29.5 µM·h
- AUC(0-t) ([7]; human, plasma, iv, 150 mg/m^2): 25.6 µM·h
- Cmax ([7]; human, plasma, iv, 150 mg/m^2): 8.7 µM
- clearance ([7]; human, plasma, iv, 150 mg/m^2): 4.5 mL/min/kg
- half-life ([7]; human, plasma, iv, 150 mg/m^2): 7.2 h
- AUC(0-inf) ([7]; human, plasma, iv, 200 mg/m^2): 41.3 µM·h
- AUC(0-t) ([7]; human, plasma, iv, 200 mg/m^2): 34.8 µM·h
- Cmax ([7]; human, plasma, iv, 200 mg/m^2): 8 ± 4.5 µM
- clearance ([7]; human, plasma, iv, 200 mg/m^2): 4.33 mL/min/kg
- half-life ([7]; human, plasma, iv, 200 mg/m^2): 7.1 ± 0.5 h
- AUC(0-inf) ([7]; human, plasma, iv, 266 mg/m^2): 90.8 µM·h
- AUC(0-t) ([7]; human, plasma, iv, 266 mg/m^2): 59.9 µM·h
- Cmax ([7]; human, plasma, iv, 266 mg/m^2): 7.8 µM
- clearance ([7]; human, plasma, iv, 266 mg/m^2): 2.5 mL/min/kg
- half-life ([7]; human, plasma, iv, 266 mg/m^2): 10.2 h
- AUC(0-inf) ([7]; human, plasma, iv, 354 mg/m^2): 180 µM·h
- AUC(0-t) ([7]; human, plasma, iv, 354 mg/m^2): 114 µM·h
- Cmax ([7]; human, plasma, iv, 354 mg/m^2): 17.3 ± 8.5 µM
- clearance ([7]; human, plasma, iv, 354 mg/m^2): 2.17 mL/min/kg
- half-life ([7]; human, plasma, iv, 354 mg/m^2): 11.5 ± 7.3 h
- AUC(0-inf) ([7]; human, plasma, iv, 470 mg/m^2): 203 µM·h
- AUC(0-t) ([7]; human, plasma, iv, 470 mg/m^2): 143 µM·h
- Cmax ([7]; human, plasma, iv, 470 mg/m^2): 33.7 µM
- clearance ([7]; human, plasma, iv, 470 mg/m^2): 2 mL/min/kg
- half-life ([7]; human, plasma, iv, 470 mg/m^2): 10.8 h
- given dose (± SD) recovered as free drug in urine ([7]; total urine collected in 24 h, average for all dose levels): 6.7 ± 3.0%
Structure (SMILES): CC(C)NCCCn1c(Sc2cc3c(cc2I)OCO3)nc2c(N)ncnc21 [PU-H71, 6-amino-8-[(6-iodo-1,3-benzodioxol-5-yl)thio]-N-(1-methylethyl)-9H–purine-9-propanamine]
- cytotoxicity [2]: high cytotoxicity
- phase 1 reactions ([3]; NADPH, 37 °C): S-oxidation, N-dealkylation, de-iodination, and O-demethylation
- dose level of first grade ≥ 2 toxicity [4]: DL 6
- progressive disease within the first 2 cycles ([5]; 14 evaluable patients): Eight of the evaluable patients progressed early
- patients with best response of stable disease [5, 8]: 35%
- patients with best response of stable disease for >2 cycles (number) [5, 8]: 6
- growth inhibitory effects in xenografts [6]: potent and lasting growth inhibitory effects
